In ChEMBL document CHEMBL1148284, “Antagonist analogue of 6-[3'-(1-adamantyl)-4'-hydroxyphenyl]-2-naphthalenecarboxylic acid (AHPN) family of apoptosis inducers that effectively blocks AHPN-induced apoptosis but not cell-cycle arrest” (2004):
Calls of active or inactive are those of the source. The calls are words filed in the database; no cut-off is given here.

Columns and labels:
HL-60 [1] = experiment: Induction of apoptosis in HL60R leukemia cells after 24 hr r treatment at 1E-6M; assay type: functional, Homo sapiens
Method in brief: (§1)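 Cells exposed to agonist in medium with 0.1% Me2SO vehicle: HL-60R for 24 h, MDA-MB-231 for 96 h. Cells fixed and stained with acridine orange; apoptotic nuclei scored by nuclear fragmentation in 200-cell fields. Percent apoptosis is the average of triplicates.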

MDA-MB-231 [2] = experiment: Induction of apoptosis in MDA-MB-231 breast cancer cells after 96 hr at 0.5E-6M; assay type: functional, Homo sapiens; method in brief: as §1
MDA-MB-231 [3] = experiment: Induction of apoptosis in MDA-MB-231 breast cancer cells after 96 hr at 1E-6M; assay type: functional, Homo sapiens; method in brief: as §1
HL-60 [4] = experiment: Induction of apoptosis in HL60R leukemia cells after 24 hr r treatment at 0.1E-6M; assay type: functional, Homo sapiens; method in brief: as §1
[5] = target: T1, Retinoic acid receptor RXR-alpha (Homo sapiens) (UniProt P19793); experiment: Displacement of [3H]9-cis-RA from Retinoic acid receptor RXR-alpha LBD
T1 sequence (whole entry): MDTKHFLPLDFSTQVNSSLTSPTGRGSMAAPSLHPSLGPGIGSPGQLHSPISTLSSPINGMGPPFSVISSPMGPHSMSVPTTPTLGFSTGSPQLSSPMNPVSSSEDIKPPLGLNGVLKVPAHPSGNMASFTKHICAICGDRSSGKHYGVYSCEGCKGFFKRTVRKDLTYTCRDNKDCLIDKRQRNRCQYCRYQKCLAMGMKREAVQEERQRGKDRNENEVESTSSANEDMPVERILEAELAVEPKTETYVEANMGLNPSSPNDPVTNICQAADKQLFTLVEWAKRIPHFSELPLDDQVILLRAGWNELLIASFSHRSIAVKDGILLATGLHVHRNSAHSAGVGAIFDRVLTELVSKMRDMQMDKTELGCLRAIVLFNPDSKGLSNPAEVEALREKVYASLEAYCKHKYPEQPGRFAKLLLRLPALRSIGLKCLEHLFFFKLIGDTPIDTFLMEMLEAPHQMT
Method in brief: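 Bacterially expressed receptor LBDs (RARs as GST fusions, RXRα as His6 fusion; about 1.0 × 10^-8 M) incubated with 1.0 × 10^-9 M [11,12-3H2]9-cis-RA (43 Ci/mmol), with or without 1.0 × 10^-9 M unlabeled competitor. Bound and free radioligand separated by Sephadex G-50 gel filtration; mean ± SEM of three independent experiments.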

MDA-MB-468 = experiment: Inhibition of MDA-MB-468 cell proliferation at 0.5E-6M; Inhibitory activity; assay type: functional, cell-based; details: Homo sapiens
Method in brief: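 MDA-MB-468 cells (1.0 × 10^5) seeded in DMEM/F12 with 5% FBS; after 24 h, 0.5 × 10^-6 M agent added, with or without 2.0 × 10^-6 M antagonist. Incubated 72 h, then proliferation read by colorimetric assay relative to the agent-alone control. Triplicates, 0.1% Me2SO.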

[6] = target: T2, Retinoic acid receptor alpha (Homo sapiens) (UniProt P10276); experiment: Transcriptional activation in CV-1 cells expressing RAR alpha at 1E-6M; assay type: functional, cell-based; details: Cercopithecidae
T2 sequence (whole entry): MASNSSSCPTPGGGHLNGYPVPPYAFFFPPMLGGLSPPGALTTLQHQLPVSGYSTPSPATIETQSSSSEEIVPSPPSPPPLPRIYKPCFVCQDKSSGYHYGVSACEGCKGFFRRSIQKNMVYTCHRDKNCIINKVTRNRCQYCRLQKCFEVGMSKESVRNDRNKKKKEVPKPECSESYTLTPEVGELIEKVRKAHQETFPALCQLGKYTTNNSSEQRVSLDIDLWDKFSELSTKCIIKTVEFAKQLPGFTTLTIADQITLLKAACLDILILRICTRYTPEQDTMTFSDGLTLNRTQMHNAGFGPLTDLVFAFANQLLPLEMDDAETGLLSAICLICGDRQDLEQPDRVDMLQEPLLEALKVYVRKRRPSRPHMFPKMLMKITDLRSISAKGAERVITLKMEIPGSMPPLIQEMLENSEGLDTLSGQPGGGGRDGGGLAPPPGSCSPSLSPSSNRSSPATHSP
Method in brief: (§2)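 CV-1 cells in DMEM with 10% FCS, calcium-precipitate transfected with (TREpal)2-tk-CAT plus RAR expression vector and β-gal vector. After 20 h, switched to 5% charcoal-stripped FCS and treated 24 h. CAT activity normalized to β-gal and expressed relative to 1.0 × 10^-6 M trans-RA as 100%.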

NCI-H460 [7] = experiment: Inhibition of H460 cell proliferation after 144 hr treatment at 1E-6M; assay type: functional, Homo sapiens
Method in brief: (§3)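 H460 lung cancer cells grown in RPMI 1640 with 10% FCS and treated 144 h (0.1% Me2SO vehicle). Nuclei stained with DAPI and scored under fluorescence microscopy. Value is the average of triplicates.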

[8] = target: T3, Retinoic acid receptor gamma (Homo sapiens) (UniProt P13631); experiment: Transcriptional activation in CV-1 cells expressing RAR gamma at 1E-6M; assay type: functional, cell-based; details: Cercopithecidae; method in brief: as §2
T3 sequence (whole entry): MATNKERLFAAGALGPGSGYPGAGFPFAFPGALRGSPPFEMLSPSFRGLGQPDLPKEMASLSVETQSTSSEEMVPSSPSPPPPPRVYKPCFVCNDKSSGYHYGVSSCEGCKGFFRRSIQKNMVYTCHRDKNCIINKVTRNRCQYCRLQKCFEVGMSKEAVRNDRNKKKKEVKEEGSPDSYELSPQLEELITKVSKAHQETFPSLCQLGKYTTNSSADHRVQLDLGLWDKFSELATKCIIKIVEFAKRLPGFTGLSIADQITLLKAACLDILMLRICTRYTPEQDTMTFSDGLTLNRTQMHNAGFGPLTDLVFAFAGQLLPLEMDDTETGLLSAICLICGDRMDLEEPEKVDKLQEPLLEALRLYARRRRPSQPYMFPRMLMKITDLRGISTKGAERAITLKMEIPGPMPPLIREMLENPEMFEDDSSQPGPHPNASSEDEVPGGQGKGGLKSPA

[9] = target: T4, Retinoic acid receptor beta (Homo sapiens) (UniProt P10826); experiment: Transcriptional activation in CV-1 cells expressing RAR beta at 1E-6M; assay type: functional, cell-based; details: Cercopithecidae
T4 sequence (whole entry): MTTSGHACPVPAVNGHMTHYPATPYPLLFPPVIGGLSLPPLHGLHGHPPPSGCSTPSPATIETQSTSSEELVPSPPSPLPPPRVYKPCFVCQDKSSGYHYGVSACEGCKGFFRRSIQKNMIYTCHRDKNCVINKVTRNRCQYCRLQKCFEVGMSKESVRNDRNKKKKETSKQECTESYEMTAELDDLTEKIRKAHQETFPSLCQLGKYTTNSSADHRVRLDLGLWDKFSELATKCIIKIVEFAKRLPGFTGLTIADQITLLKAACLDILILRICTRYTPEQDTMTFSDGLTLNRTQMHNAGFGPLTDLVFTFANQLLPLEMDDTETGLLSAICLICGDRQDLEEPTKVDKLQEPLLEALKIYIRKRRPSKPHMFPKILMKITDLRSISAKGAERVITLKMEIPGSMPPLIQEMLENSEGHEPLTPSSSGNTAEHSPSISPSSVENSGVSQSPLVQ

NCI-H460 [10] = experiment: Inhibition of H460 cell proliferation after 144 hr treatment at 0.1E-6M; assay type: functional, Homo sapiens; method in brief: as §3
NCI-H460 [11] = experiment: Suppression of H460 lung cancer cell apoptosis induced by 1E-6M 5-Cl-AHPN; From 34% to 9%; assay type: functional, Homo sapiens
Method in brief: (§4)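 H460 and LNCaP cells (RPMI 1640, 10% FCS) treated 36 h with 1.0 × 10^-6 M inducer alone or with 1.0 × 10^-6 M antagonist. Cells trypsinized, fixed in 3.7% paraformaldehyde, stained with DAPI (50 µg/mL), and apoptotic nuclear morphology scored by fluorescence microscopy. Apoptosis = apoptotic/total cells × 100.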

LNCaP = experiment: Suppression of LNCaP prostate cancer cell apoptosis induced by 1E-6M 5-Cl-AHPN; From 31% to 15%; assay type: functional, Homo sapiens; method in brief: as §4
MCF7 = experiment: Inhibition of MCF-7 cell proliferation at 1E-7M; Inhibitory activity; assay type: functional, cell-based; details: Homo sapiens
BT-20 = experiment: Inhibition of BT-20 breast cancer cell proliferation at 1E-7 M; Inhibitory activity; assay type: functional, cell-based; details: Homo sapiens

Structure (SMILES) | Apoptosis (HL-60 [1]) [%] | Apoptosis (MDA-MB-231 [2]) [%] | Apoptosis (MDA-MB-231 [3]) [%] | Apoptosis (HL-60 [4]) [%] | Displacement [5] [%] | inhibition (MDA-MB-468) | Transcriptional activation [6] [%] | Inhibition (NCI-H460 [7]) [%] | Transcriptional activation [8] [%] | Transcriptional activation [9] [%] | Inhibition (NCI-H460 [10]) [%] | Suppression (NCI-H460 [11]) [%] | Suppression (LNCaP) [%] | inhibition (MCF7) | inhibition (BT-20)
O=C(O)/C=C/c1ccc(-c2ccc(O)c(C34CC5CC(CC(C5)C3)C4)c2)c(Cl)c1 | 94 | 31 | 43 | 51 | 16 | Active |  |  |  |  |  |  |  |  | 
O=C(O)c1ccc2cc(-c3ccc(O)c(C45CC6CC(CC(C6)C4)C5)c3)ccc2c1 [O-DEMETHYLATED ADAPALENE] | 98 | 26 | 46 | 78 |  |  | 21 | 80 | 88 | 78 | 20 |  |  |  | 
CCOc1cc(/C=C/C(=O)O)ccc1-c1ccc(O)c(C23CC4CC(CC(C4)C2)C3)c1 | 29 |  |  | 0 |  |  |  | 52 |  |  | 14 |  |  |  | 
CC(=O)NCCCOc1cc(/C=C/C(=O)O)ccc1-c1ccc(O)c(C23CC4CC(CC(C4)C2)C3)c1 | 0 | 0 | 1 | 0 |  |  |  |  |  |  |  | 9 | 15 |  | 
O=C(O)c1ccc2c(Cl)c(-c3ccc(O)c(C45CC6CC(CC(C6)C4)C5)c3)ccc2c1 | 94 | 21 | 41 | 62 |  |  |  | 71 |  |  | 56 |  |  |  | 
O=C(O)/C=C/c1ccc(-c2ccc(O)c(C34CC5CC(CC(C5)C3)C4)c2)cc1 [ADAROTENE] | 98 | 53 | 58 | 90 |  |  | 8 |  | 103 | 85 |  |  |  |  | 
Cc1c(-c2ccc(O)c(C34CC5CC(CC(C5)C3)C4)c2)ccc2cc(C(=O)O)ccc12 | 70 | 14 |  | 29 |  |  |  |  |  |  |  |  |  | Inhibitory activity | Inhibitory activity
Cc1cc(/C=C/C(=O)O)ccc1-c1ccc(O)c(C23CC4CC(CC(C4)C2)C3)c1 | 95 | 5 | 30 | 10 |  |  |  |  |  |  |  |  |  |  | 
